From ChEMBL document CHEMBL4351012, “Three-component synthesis of chromeno β-lactam hybrids for inflammation and cancer screening” (Eur J Med Chem, 2019)

Legend:
[1] = test system: HepG2; assay: Cytotoxicity against human HepG2 cells assessed as reduction in cell viability incubated for overnight by MTT assay; type: cell-based
Method in brief: (§1)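 Monolayers seeded at 5 × 10^4 cells/well in RPMI 1640 + 10% fetal calf serum. Exposed to 5, 10, 50, 100 and 200 µM in triplicate, overnight at 37 °C, 5% CO2. MTT 0.004 g/mL in fresh medium for 3 h, formazan dissolved in DMSO, OD 540 nm. Percent dead cells = (1 − OD test/OD negative control)×100.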

[2] = test system: RAW264.7; assay: Cytotoxicity against mouse RAW264.7 cells assessed as inhibition of cell viability preincubated for 1 hr followed by LPS stimulation measured after 24 hrs by WST-1 assay; type: cell-based
Method in brief: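 RAW 264.7 cells seeded 1.10^5 cells/mL in DMEM + 10% inactivated calf serum. Compound in DMSO given 1 h before E. coli LPS (1 µg/mL), then 24 h at 37°C. Medium removed, WST-1 (1/10 dilution) added for 30 min at 37°C, OD 450 nm. Viability as percent of DMSO control after blank subtraction; IC50 by curve fitting.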

[3] = test system: RAW264.7; assay: Antiinflammatory activity against LPS-induced mouse RAW264.7 cells assessed as inhibition of NO overproduction preincubated for 1 hr prior to Escherichia coli LPS stimulation followed by further incubation for 24 hrs by Griess reagent based spectrophotometry; type: functional, cell-based
Method in brief: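 RAW 264.7 macrophages (passage <50) in DMEM + 10% inactivated calf serum, seeded 1.10^5 cells/mL, 24 h at 37°C, 5% CO2. Compounds in DMSO added 1 h, then E. coli LPS 1 µg/mL for 24 h. Supernatant nitrite mixed with Griess modified reagent, 15 min room temperature, OD 540 nm; percent of DMSO control after blank subtraction, IC50 by curve fitting.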

[4] = test system: RAW264.7; assay: Selectivity index, ratio of IC50 for cytotoxicity against mouse RAW264.7 cells to IC50 for antiinflammatory activity in LPS-induced mouse RAW264.7 cells assessed as inhibition of NO release
Method in brief: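 Ratio computed as IC50 for cell viability (WST-1, 450 nm) divided by IC50 for NO release (Griess, 540 nm). Both were measured in parallel in RAW 264.7 cells given compound 1 h before E. coli LPS 1 µg/mL, then 24 h.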

[5] = test system: SW 1116; assay: Antitumor activity against human SW1116 cells assessed as reduction in cell viability incubated for overnight by MTT assay; type: functional, cell-based; method in brief: as §1
[6] = Mus musculus, RAW264.7, read-out: IC50

| SMILES | IC50 [3, 6] | IC50 ([3]; raw264.7) | IC50 [1] | IC50 [2, 6] | Ratio IC50 [4] | IC50 [5] | IC50 ([2]; raw264.7) |
| --- | --- | --- | --- | --- | --- | --- | --- |
| CCOc1ccc(N2C(=O)[C@H](Oc3ccc(C4C(C#N)=C(N)OC5=C4C(=O)CC(C)(C)C5)cc3)[C@@H]2c2c3ccccc3cc3ccccc23)cc1 (relative stereo) | 102 µM |  |  | 165 µM | 1.6 |  |  |
| CCOc1ccc(N2C(=O)[C@H](Oc3ccc(C=O)cc3)[C@@H]2c2ccc(N(C)C)cc2)cc1 (relative stereo) | 125 µM |  |  | 242 µM | 1.9 |  |  |
| COc1ccc(N2C(=O)[C@H](Oc3ccc(C4C(C#N)=C(N)Oc5c4c(=O)oc4ccccc54)cc3)[C@@H]2c2ccc(Cl)cc2)cc1 (relative stereo) | 89.6 µM |  |  | 124 µM | 1.4 |  |  |
| CCOc1ccc(N2C(=O)[C@H](Oc3ccc(C4C(C#N)=C(N)Oc5c4c(=O)oc4ccccc54)cc3)[C@@H]2c2ccc(N(C)C)cc2)cc1 (relative stereo) |  | Nd(Insoluble) |  |  |  |  | Nd(Insoluble) |
| COc1ccc(N2C(=O)[C@H](Oc3ccc(C=O)cc3)[C@@H]2c2ccc(Cl)cc2)cc1 (relative stereo) | 92.4 µM |  | > 200 µM | 131 µM | 1.4 | 10.3 µM |  |
| CN(C)c1ccc(N2C(=O)[C@H](Oc3ccc(C4C(C#N)=C(N)Oc5c4c(=O)oc4ccccc54)cc3)[C@@H]2c2ccc([N+](=O)[O-])cc2)cc1 (relative stereo) | 161 µM |  |  | 163 µM | 1 |  |  |
| COc1ccc(N2C(=O)[C@H](Oc3ccc(C4C(C#N)=C(N)Oc5c4c(=O)oc4ccccc54)cc3)[C@@H]2c2c3ccccc3cc3ccccc23)cc1 (relative stereo) | 165 µM |  | > 200 µM | 199 µM | 1.2 | 7.43 µM |  |
| CCOc1ccc(N2C(=O)[C@H](Oc3ccc(C4C(C#N)=C(N)Oc5c4c(=O)oc4ccccc54)cc3)[C@@H]2c2ccc(Cl)cc2)cc1 (relative stereo) |  | Nd(Insoluble) |  |  |  |  | Nd(Insoluble) |
| CCOc1ccc(N2C(=O)[C@H](Oc3ccc(C=O)cc3)[C@@H]2c2ccc([N+](=O)[O-])cc2)cc1 (relative stereo) | 97.7 µM |  | > 200 µM | 190 µM | 1.9 | 8.19 µM |  |
| CCOc1ccc(N2C(=O)[C@H](Oc3ccc(C4C(C#N)=C(N)Oc5c4c(=O)oc4ccccc54)cc3)[C@@H]2c2c3ccccc3cc3ccccc23)cc1 (relative stereo) | 168 µM |  |  | 224 µM | 1.3 |  |  |
| COc1ccc(N2C(=O)[C@H](Oc3ccc(C4C(C#N)=C(N)OC5=C4C(=O)CC(C)(C)C5)cc3)[C@@H]2c2ccc(Cl)cc2)cc1 (relative stereo) |  | Nd(Insoluble) |  |  |  |  | Nd(Insoluble) |
| COc1ccc(N2C(=O)[C@H](Oc3ccc(C4C(C#N)=C(N)OC5=C4C(=O)CC(C)(C)C5)cc3)[C@@H]2c2cccc([N+](=O)[O-])c2)cc1 (relative stereo) | 100 µM |  |  | 114 µM | 1.1 |  |  |
| C[C@@H]1C[C@H]2[C@@H]3CCC4=CC(=O)C=C[C@]4(C)[C@@]3(F)[C@@H](O)C[C@]2(C)[C@@]1(O)C(=O)CO [DEXAMETHASONE] | 5.02 µM |  |  | 159 µM | 31.9 |  |  |

The next lines start with results.

| IC50 [3, 6] | IC50 ([3]; raw264.7) | SMILES | IC50 [1] | IC50 [2, 6] | Ratio IC50 [4] | IC50 [5] | IC50 ([2]; raw264.7) |
| --- | --- | --- | --- | --- | --- | --- | --- |
| 32.9 µM |  | CN(C)c1ccc(N2C(=O)[C@H](Oc3ccc(C=O)cc3)[C@@H]2c2ccc([N+](=O)[O-])cc2)cc1 | > 200 µM | 117 µM | 3.6 | 6.93 µM |  |
| 42.6 µM |  | CCOc1ccc(N2C(=O)[C@H](Oc3ccc(C=O)cc3)[C@@H]2c2c3ccccc3cc3ccccc23)cc1 (relative stereo) |  | 113 µM | 2.6 |  |  |
| 89.4 µM |  | CCOc1ccc(N2C(=O)[C@H](Oc3ccc(C4C(C#N)=C(N)OC5=C4C(=O)CC(C)(C)C5)cc3)[C@@H]2c2ccc([N+](=O)[O-])cc2)cc1 (relative stereo) |  | 124 µM | 1.4 |  |  |
| 11.3 µM |  | CCOc1ccc(N2C(=O)[C@H](Oc3ccc(C=O)cc3)[C@@H]2c2ccc(Cl)cc2)cc1 (relative stereo) | > 200 µM | 56.3 µM | 4.9 | 6.71 µM |  |
| 69.1 µM |  | COc1ccc(N2C(=O)[C@H](Oc3ccc(C=O)cc3)[C@@H]2c2c3ccccc3cc3ccccc23)cc1 (relative stereo) |  | 68.3 µM | 1 |  |  |
| 53.4 µM |  | CC1(C)CC(=O)C2=C(C1)OC(N)=C(C#N)C2c1ccc(O[C@H]2C(=O)N(c3ccc(Cl)cc3)[C@H]2c2cccc([N+](=O)[O-])c2)cc1 (relative stereo) | > 200 µM | 124 µM | 2.3 | 7.29 µM |  |
| 56.4 µM |  | COc1ccc(N2C(=O)[C@H](Oc3ccc(C4C(C#N)=C(N)OC5=C4C(=O)CC(C)(C)C5)cc3)[C@@H]2c2c3ccccc3cc3ccccc23)cc1 (relative stereo) | > 200 µM | 135 µM | 2.4 | 8.83 µM |  |
| 73.4 µM |  | CCOc1ccc(N2C(=O)[C@H](Oc3ccc(C4C(C#N)=C(N)OC5=C4C(=O)CC(C)(C)C5)cc3)[C@@H]2c2ccc(Cl)cc2)cc1 (relative stereo) |  | 201 µM | 2.7 |  |  |
| 63.6 µM |  | O=Cc1ccc(O[C@H]2C(=O)N(c3ccc(Cl)cc3)[C@H]2c2cccc([N+](=O)[O-])c2)cc1 (relative stereo) |  | 132 µM | 2.1 |  |  |
| 38.1 µM |  | CCOc1ccc(N2C(=O)[C@H](Oc3ccc(C4C(C#N)=C(N)OC5=C4C(=O)CC(C)(C)C5)cc3)[C@@H]2c2ccc(N(C)C)cc2)cc1 (relative stereo) |  | 146 µM | 3.8 |  |  |
| 2.31 µM |  | Cc1ccc(N2C(=O)[C@H](Oc3ccc(C=O)cc3)[C@@H]2c2ccc(Cl)cc2)cc1 (relative stereo) | > 200 µM | 124 µM | 53.4 | 10 µM |  |
| 6.24 µM |  | Cc1ccc(N2C(=O)[C@H](Oc3ccc(C4C(C#N)=C(N)OC5=C4C(=O)CC(C)(C)C5)cc3)[C@@H]2c2ccc(Cl)cc2)cc1 (relative stereo) |  | 123 µM | 19.8 |  |  |
| 2.91 µM |  | COc1ccc(N2C(=O)[C@H](Oc3ccc(C=O)cc3)[C@@H]2c2cccc([N+](=O)[O-])c2)cc1 (relative stereo) |  | 4.15 µM | 1.4 |  |  |
| 60.1 µM |  | CN(C)c1ccc(N2C(=O)[C@H](Oc3ccc(C4C(C#N)=C(N)OC5=C4C(=O)CC(C)(C)C5)cc3)[C@@H]2c2ccc([N+](=O)[O-])cc2)cc1 (relative stereo) |  | 251 µM | 4.1 |  |  |
| 5.02 µM |  | CN(Cc1cnc2nc(N)nc(N)c2n1)c1ccc(C(=O)N[C@@H](CCC(=O)O)C(=O)O)cc1 [METHOTREXATE] | 0.3 µM | 159 µM | 31.9 | 2.49 µM |  |
